Legend:
Type in all cases: functional
Staphylococcus aureus = experiment: Antibacterial activity against Staphylococcus aureus at 20 mg/mL by agar diffusion method
Method in brief: (§1)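 Agar diffusion assay with test solutions at 20 mg/mL in DMSO, run alongside tetracycline as reference. Read-out is the diameter of the inhibition zone in mm, reported as an average.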

Enterococcus faecalis = experiment: Antibacterial activity against Streptococcus faecalis at 20 mg/mL by agar diffusion method; method in brief: as §1
Escherichia coli = experiment: Antibacterial activity against Escherichia coli at 20 mg/mL by agar diffusion method; method in brief: as §1
Pseudomonas aeruginosa = experiment: Antibacterial activity against Pseudomonas aeruginosa at 20 mg/mL by agar diffusion method; method in brief: as §1

SMILES | diameter of the inhibition zone (DIZ) (Staphylococcus aureus) | diameter of the inhibition zone (DIZ) (Enterococcus faecalis) | diameter of the inhibition zone (DIZ) (Escherichia coli) | diameter of the inhibition zone (DIZ) (Pseudomonas aeruginosa)
COc1ccccc1Cc1cc(-c2ccccc2)n[nH]/c1=N/N=C/c1ccc(OCCOc2ccc(C=O)cc2)cc1 | 14 mm | 12 mm | 12 mm | 13 mm
COc1ccccc1Cc1cc(-c2ccccc2)n[nH]/c1=N/N=C/c1cc(OC)c(OCCOc2c(OC)cc(C=O)cc2OC)c(OC)c1 | 14 mm | 13 mm | 12 mm | 14 mm
COc1ccc(-c2cc(Cc3ccccc3OC)/c(=N/N=C/C(O)C(O)C(O)C(O)CO)[nH]n2)cc1 (configuration not stated) | 16 mm | 15 mm | 15 mm | 14 mm
COc1ccc(-c2cc(Cc3ccccc3OC)/c(=N/N=C/c3ccc(O)c(OC)c3)[nH]n2)cc1 | 12 mm | 12 mm | 12 mm | 13 mm
COc1ccccc1Cc1cc(-c2ccc(Cl)cc2)n[nH]/c1=N\N=C\C(O)C(O)C(O)CO (configuration not stated) | 16 mm | 17 mm | 16 mm | 15 mm
COc1ccccc1Cc1cc(-c2ccc(Cl)cc2)n[nH]/c1=N/N=C/c1ccc(OCCOc2ccc(C=O)cc2OC)c(OC)c1 | 12 mm | 12 mm | 13 mm | 13 mm
COc1ccc(-c2cc(Cc3ccccc3OC)/c(=N\N=C\c3ccc(OCCOc4ccc(C=O)cc4OC)c(OC)c3)[nH]n2)cc1 | 10 mm | 10 mm | 11 mm | 10 mm
COc1ccccc1Cc1cc(-c2ccccc2)n[nH]/c1=N\N=C(C)C | 16 mm | 16 mm | 15 mm | 15 mm
COc1ccc(-c2cc(Cc3ccccc3OC)/c(=N/N=C/C(O)C(O)C(O)CO)[nH]n2)cc1 (configuration not stated) | 12 mm | 12 mm | 12 mm | 11 mm
COc1ccc(-c2cc(Cc3ccccc3OC)/c(=N/N=C(\c3ccccc3)c3ccccc3C(=O)O)[nH]n2)cc1 | 18 mm | 17 mm | 16 mm | 17 mm
CN(C)[C@@H]1C(O)=C(C(N)=O)C(=O)[C@@]2(O)C(O)=C3C(=O)c4c(O)cccc4[C@@](C)(O)[C@H]3C[C@@H]12 [TETRACYCLINE] | 20 mm | 26 mm | 22 mm | 24 mm
COc1ccccc1Cc1cc(-c2ccccc2)n[nH]/c1=N\N=C(c1ccccc1)c1ccccc1 | 13 mm | 13 mm | 12 mm | 13 mm
COc1ccc(-c2cc(Cc3ccccc3OC)/c(=N/N=C/c3ccc(OC(C)=O)c(OC)c3)[nH]n2)cc1 | 14 mm | 13 mm | 15 mm | 12 mm
COc1ccccc1Cc1cc(-c2ccc(C)cc2)n[nH]/c1=N/N=C/C(OC(C)=O)C(OC(C)=O)C(COC(C)=O)OC(C)=O (configuration not stated) | 13 mm | 13 mm | 13 mm | 12 mm
COc1ccc(-c2cc(Cc3ccccc3OC)/c(=N\N=C\C(OC(C)=O)C(OC(C)=O)C(OC(C)=O)C(COC(C)=O)OC(C)=O)[nH]n2)cc1 (configuration not stated) | 13 mm | 14 mm | 14 mm | 13 mm
COc1ccccc1Cc1cc(-c2ccc(C)cc2)n[nH]\c1=N/N=C(C)/C(C)=N/N=c1/[nH]nc(-c2ccc(C)cc2)cc1Cc1ccccc1OC | 14 mm | 13 mm | 13 mm | 14 mm
COc1ccc(-c2cc(Cc3ccccc3OC)/c(=N/N=C(\C)C(C)=O)[nH]n2)cc1 | 13 mm | 13 mm | 13 mm | 13 mm
COc1ccccc1Cc1cc(-c2ccccc2)n[nH]/c1=N\N=C(/C)c1ccccc1 | 13 mm | 13 mm | 12 mm | 12 mm

From ChEMBL document CHEMBL1158355, “Novel pyridazine derivatives: Synthesis and antimicrobial activity evaluation” (2009)
